Here are results for 4 compounds from ChEMBL document CHEMBL1221364 (Bioorg Med Chem, 2010).

For orientation: Ki means the dissociation constant of the complex between target and ligand, obtained from inhibition or displacement. As usually defined, the EC50 is the concentration needed to bring the measured effect to its halfway point.

The structures appear in SMILES notation.

A short description of assay [1]: Displacement of [3H]SCH23390 from D1 like receptor in pig striatal tissue by topcount scintillation counting. It counts as tissue-based, Sus scrofa, Striatum. A digest of the protocol: (§1)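 Porcine striatal membranes (P2 pellet, washed in 50 mM Tris pH 7.4), 75 µg protein per tube in 50 mM Hepes, 4 mM MgCl2, pH 7.4. Nonspecific binding was defined with 5 µM butaclamol. Incubation was 37 °C for 30 min, then filtration and scintillation counting. Ki was derived by Cheng-Prusoff and D2/D1 Ki compared.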
For orientation: Loss of bound radioactivity is the signal in a displacement assay; it reports binding, not function.

For a further assay, the species on record is Sus scrofa. Put plainly: Selectivity ratio of Ki for pig D2-like receptor to Ki for pig D1-like receptor. A digest of the protocol:
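Porcine striatal membranes (P2 pellet, washed in 50 mM Tris pH 7.4), 75 µg protein per tube in 50 mM Hepes, 4 mM MgCl2, pH 7.4. D1-like sites were labelled with 1 nM [3H]SCH-23390. D2-like sites were labelled with 0.15 nM [3H]spiperone plus 50 nM ketanserin. Nonspecific binding was defined with 5 µM butaclamol. Incubation was 37 °C for 30 min, then filtration and scintillation counting. Ki was derived by Cheng-Prusoff and D2/D1 Ki compared.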

A short description of assay [2]: Displacement of [3H]spiperone from D2 like receptor in pig striatal tissue by topcount scintillation counting. It is filed as tissue-based, Sus scrofa, Striatum. In short, it runs like this:
as §1

Assay [3] deals with T1, Alpha-2A adrenergic receptor (Homo sapiens, UniProt P08913).
T1 sequence (P08913 whole entry): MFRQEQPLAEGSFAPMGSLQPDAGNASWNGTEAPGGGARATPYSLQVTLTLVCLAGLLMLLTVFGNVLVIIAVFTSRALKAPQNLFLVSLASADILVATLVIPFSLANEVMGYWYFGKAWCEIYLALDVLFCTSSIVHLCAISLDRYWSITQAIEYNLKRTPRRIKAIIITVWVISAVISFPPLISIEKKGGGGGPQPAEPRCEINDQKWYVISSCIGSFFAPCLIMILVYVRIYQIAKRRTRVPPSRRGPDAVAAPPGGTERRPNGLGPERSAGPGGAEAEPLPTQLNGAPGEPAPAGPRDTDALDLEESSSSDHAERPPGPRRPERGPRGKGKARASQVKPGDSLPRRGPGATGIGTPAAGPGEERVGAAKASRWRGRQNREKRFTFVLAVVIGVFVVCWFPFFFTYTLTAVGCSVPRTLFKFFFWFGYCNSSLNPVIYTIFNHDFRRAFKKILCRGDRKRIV
Briefly: Binding affinity to adrenergic alpha2A receptor.

The target of assay [4] is T2, Alpha-1A adrenergic receptor (Homo sapiens, UniProt P35348).
T2 sequence (P35348 whole entry): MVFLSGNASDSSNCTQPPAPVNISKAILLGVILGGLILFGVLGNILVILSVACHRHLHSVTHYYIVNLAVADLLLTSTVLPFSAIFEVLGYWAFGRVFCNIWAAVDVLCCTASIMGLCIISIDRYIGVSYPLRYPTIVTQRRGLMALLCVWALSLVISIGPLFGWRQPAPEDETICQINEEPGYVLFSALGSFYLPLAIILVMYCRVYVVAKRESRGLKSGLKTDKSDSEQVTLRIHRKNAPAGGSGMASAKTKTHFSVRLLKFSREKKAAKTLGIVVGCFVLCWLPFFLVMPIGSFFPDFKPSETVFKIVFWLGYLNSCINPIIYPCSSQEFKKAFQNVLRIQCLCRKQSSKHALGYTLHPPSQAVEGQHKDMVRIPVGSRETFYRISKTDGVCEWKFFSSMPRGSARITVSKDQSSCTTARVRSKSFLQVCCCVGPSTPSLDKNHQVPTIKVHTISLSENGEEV
Put plainly: Binding affinity to adrenergic alpha1A receptor.

Assay [5] concerns the target T3, Alpha-2B adrenergic receptor (Homo sapiens, UniProt P18089).
T3 sequence (P18089 whole entry): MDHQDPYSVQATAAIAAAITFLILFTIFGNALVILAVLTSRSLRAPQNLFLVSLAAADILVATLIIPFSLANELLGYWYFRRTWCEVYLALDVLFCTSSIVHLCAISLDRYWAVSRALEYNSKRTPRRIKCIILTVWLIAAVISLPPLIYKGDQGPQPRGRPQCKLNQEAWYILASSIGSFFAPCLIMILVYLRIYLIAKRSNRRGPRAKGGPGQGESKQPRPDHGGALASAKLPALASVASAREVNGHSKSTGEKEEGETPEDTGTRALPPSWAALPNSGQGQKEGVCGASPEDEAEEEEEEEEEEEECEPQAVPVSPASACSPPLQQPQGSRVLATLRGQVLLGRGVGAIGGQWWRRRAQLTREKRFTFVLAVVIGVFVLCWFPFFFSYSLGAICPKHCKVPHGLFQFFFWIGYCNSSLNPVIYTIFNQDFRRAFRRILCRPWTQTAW
Put plainly: Binding affinity to adrenergic alpha2B receptor.

Another assay deals with D(3) dopamine receptor (Homo sapiens, UniProt P35462). Put plainly: Binding affinity to dopamine D3 receptor.
Chain of D(3) dopamine receptor (P35462 whole entry): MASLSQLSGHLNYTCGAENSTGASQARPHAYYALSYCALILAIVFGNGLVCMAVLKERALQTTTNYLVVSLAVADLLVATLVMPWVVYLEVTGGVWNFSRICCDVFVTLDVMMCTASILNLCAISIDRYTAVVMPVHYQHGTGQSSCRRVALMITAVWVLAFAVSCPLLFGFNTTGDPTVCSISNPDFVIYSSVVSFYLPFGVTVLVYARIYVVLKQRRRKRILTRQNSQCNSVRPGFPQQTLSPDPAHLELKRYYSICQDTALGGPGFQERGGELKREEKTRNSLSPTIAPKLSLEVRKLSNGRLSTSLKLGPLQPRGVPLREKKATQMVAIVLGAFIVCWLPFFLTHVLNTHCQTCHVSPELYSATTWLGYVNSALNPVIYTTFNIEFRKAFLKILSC
In assay [6] the target is T4, 5-hydroxytryptamine receptor 3A (Homo sapiens, UniProt P46098).
T4 sequence (P46098 whole entry): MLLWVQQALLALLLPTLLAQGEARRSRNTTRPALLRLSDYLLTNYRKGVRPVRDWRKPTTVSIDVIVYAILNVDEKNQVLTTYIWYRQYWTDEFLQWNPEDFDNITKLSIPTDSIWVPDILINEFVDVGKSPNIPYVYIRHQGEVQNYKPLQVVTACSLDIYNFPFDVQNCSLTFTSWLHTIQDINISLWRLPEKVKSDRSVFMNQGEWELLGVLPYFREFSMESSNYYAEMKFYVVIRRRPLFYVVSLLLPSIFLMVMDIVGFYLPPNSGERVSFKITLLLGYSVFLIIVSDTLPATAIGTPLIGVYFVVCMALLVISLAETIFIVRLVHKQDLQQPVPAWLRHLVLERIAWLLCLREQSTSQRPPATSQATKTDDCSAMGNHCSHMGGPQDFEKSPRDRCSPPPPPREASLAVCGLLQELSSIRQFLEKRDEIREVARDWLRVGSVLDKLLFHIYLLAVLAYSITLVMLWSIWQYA
Briefly: Binding affinity to 5HT3 receptor.

The target of the next assay is D(1B) dopamine receptor (Homo sapiens, UniProt P21918). Briefly: Binding affinity to dopamine D5 receptor.
Chain of D(1B) dopamine receptor (P21918 whole entry): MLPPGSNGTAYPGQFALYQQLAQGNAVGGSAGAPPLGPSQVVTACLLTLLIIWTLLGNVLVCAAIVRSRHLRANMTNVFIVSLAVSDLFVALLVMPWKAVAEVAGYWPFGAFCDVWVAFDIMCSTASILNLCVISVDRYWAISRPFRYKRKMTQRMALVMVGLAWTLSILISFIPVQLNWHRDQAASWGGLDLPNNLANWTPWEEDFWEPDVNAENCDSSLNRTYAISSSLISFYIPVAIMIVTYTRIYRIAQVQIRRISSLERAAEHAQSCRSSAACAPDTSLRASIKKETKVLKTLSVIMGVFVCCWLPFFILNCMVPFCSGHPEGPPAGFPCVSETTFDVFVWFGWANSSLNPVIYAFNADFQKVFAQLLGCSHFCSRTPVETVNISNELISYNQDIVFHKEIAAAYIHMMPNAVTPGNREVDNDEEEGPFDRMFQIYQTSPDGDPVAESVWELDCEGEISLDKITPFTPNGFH
The target of a further assay is T5, D(4) dopamine receptor (Homo sapiens, UniProt P21917).
T5 sequence (P21917 whole entry): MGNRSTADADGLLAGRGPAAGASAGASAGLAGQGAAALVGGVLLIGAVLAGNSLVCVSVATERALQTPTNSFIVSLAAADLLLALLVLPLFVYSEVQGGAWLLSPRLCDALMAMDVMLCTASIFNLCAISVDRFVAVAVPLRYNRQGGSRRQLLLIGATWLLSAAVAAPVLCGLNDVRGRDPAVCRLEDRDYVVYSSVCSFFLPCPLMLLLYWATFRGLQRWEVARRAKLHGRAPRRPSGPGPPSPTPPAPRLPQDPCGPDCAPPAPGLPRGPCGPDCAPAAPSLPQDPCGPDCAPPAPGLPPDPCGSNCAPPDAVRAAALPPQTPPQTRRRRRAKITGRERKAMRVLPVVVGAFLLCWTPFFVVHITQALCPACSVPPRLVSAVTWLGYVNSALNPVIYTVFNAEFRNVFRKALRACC
Briefly: Binding affinity to dopamine D4 receptor.

Assay [7] deals with T6, Alpha-2C adrenergic receptor (Homo sapiens, UniProt P18825).
T6 sequence (P18825 whole entry): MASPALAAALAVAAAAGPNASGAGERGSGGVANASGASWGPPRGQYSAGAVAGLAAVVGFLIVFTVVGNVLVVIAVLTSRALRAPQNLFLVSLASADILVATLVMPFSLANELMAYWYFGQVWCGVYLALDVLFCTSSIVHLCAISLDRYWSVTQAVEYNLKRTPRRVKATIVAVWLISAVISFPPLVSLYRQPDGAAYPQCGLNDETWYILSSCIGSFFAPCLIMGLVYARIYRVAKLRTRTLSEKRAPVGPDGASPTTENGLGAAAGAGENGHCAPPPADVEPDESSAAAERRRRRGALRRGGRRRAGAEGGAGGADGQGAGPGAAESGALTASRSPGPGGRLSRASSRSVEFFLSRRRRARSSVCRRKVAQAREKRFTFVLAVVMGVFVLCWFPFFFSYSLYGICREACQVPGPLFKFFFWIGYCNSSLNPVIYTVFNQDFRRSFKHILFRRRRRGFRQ
Briefly: Binding affinity to adrenergic Alpha-2C receptor.

Assay [8] has as its target 5-hydroxytryptamine receptor 7 (Homo sapiens, UniProt P34969). Briefly: Binding affinity to 5HT7 receptor.
Assay [9] deals with T7, D(1A) dopamine receptor (Homo sapiens, UniProt P21728). Briefly: Binding affinity to dopamine D1 receptor.
T7 sequence (P21728 whole entry): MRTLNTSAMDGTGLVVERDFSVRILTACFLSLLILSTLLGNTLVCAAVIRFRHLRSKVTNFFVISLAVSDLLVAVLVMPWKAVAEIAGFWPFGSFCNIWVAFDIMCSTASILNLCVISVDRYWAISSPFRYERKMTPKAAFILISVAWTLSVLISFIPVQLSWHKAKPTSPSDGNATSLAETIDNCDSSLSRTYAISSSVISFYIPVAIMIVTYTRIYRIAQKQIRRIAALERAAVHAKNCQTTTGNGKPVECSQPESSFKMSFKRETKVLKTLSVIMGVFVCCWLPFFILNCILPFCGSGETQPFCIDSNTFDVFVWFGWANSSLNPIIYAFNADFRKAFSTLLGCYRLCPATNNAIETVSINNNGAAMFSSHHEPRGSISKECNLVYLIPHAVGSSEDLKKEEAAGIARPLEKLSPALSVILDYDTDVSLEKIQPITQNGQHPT
Assay [10] deals with T7, D(1A) dopamine receptor. Put plainly: Agonist activity at human D1 receptor assessed as cAMP accumulation. It is filed as functional.
Assay [11] addresses Kappa-type opioid receptor (Homo sapiens, UniProt P41145). Put plainly: Binding affinity to […] opioid receptor.

Chain of Kappa-type opioid receptor (P41145 whole entry): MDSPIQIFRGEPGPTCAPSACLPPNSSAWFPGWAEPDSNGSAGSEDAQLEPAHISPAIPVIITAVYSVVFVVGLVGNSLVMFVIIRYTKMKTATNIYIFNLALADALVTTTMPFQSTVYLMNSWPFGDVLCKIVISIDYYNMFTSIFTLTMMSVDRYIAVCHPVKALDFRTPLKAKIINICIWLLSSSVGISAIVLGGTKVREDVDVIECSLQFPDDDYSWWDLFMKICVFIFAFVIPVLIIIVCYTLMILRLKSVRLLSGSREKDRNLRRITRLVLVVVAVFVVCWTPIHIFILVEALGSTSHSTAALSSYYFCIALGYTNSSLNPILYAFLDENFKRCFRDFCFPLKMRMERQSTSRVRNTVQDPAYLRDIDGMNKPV
Chain of 5-hydroxytryptamine receptor 7 (P34969 whole entry): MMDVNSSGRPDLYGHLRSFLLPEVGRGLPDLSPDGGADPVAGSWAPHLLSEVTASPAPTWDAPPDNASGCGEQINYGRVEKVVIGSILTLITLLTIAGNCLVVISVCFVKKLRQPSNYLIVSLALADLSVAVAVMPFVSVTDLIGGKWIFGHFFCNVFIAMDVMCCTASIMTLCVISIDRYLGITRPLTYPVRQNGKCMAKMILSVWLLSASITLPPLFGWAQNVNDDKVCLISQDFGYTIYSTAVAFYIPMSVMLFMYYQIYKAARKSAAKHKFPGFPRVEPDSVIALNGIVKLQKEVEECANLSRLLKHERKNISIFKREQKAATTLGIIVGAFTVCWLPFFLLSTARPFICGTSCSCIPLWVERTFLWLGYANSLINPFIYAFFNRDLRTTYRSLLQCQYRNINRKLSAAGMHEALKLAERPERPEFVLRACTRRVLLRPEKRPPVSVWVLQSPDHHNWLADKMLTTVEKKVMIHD

`CN1CCc2cc(Cl)c(O)cc2[C@@H](c2ccccc2)C1` [SCH-23390]: in assay [1], the Ki amounted to 0.00079 µM.
As to `Oc1ccc2c(c1O)CC[C@@H]1CCNC[C@H]21` (relative stereo), the Ki turned out to be 6.8 µM in assay [1] and 2.8 µM in assay [2]. The Selectivity Index in the assay filed under Sus scrofa amounted to 0.4.
On the same counts, the results for `Oc1ccc2c(c1O)CC[C@@H]1CCNC[C@@H]21` (relative stereo) are 0.85 µM, 0.67 µM and 0.8.
Consider `Oc1ccc2c(c1O)C[C@@H](c1ccccc1)[C@@H]1CCNC[C@@H]21`, for which the Ki in assay [3] stood at 0.0035 µM; in assay [4] it was 0.34 µM; in [1], 0.006 µM; in assay [5] it was 0.0064 µM; at D(3) dopamine receptor, 0.13 µM; in assay [6], 0.87 µM. In addition, the Ki stood at 0.0028 µM on D(1B) dopamine receptor; 2.65 µM on D(4) dopamine receptor; 0.0011 µM in assay [7]; 0.22 µM in [8]; 0.018 µM at D(1A) dopamine receptor [9]; 0.82 µM in [11]. The compound also had a Ki in [2] of 0.44 µM. The EC50 at D(1A) dopamine receptor [10] came to 0.00064 µM.
